The series deals with CYP3A5 (Homo sapiens, UniProt P20815). Nature of the series: C152 metabolism. The series is classed as in vitro ADME. Particulars: for Specific rate: CYP3A5. A digest of the protocol: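 Human P450s in Supersomes that co-express human CPR and cytochrome b5. Reaction in 0.1 M Na-HEPES pH 7.4 with 60 mM KCl, stirred at 30 °C. C152 0.1–30 μM added from acetone stock; 200 μM NADPH starts it. Fluorescence rise read at 500 nm (isosbestic, mono-demethylation step). Rate is the linear slope over 3–5 min, scaled by the C151–C152 fluorescence difference. Michaelis–Menten or Hill fit, Vmax per P450, 2–6 runs; rate at 30 μM computed from fit.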
Sequence of CYP3A5 (P20815 whole entry): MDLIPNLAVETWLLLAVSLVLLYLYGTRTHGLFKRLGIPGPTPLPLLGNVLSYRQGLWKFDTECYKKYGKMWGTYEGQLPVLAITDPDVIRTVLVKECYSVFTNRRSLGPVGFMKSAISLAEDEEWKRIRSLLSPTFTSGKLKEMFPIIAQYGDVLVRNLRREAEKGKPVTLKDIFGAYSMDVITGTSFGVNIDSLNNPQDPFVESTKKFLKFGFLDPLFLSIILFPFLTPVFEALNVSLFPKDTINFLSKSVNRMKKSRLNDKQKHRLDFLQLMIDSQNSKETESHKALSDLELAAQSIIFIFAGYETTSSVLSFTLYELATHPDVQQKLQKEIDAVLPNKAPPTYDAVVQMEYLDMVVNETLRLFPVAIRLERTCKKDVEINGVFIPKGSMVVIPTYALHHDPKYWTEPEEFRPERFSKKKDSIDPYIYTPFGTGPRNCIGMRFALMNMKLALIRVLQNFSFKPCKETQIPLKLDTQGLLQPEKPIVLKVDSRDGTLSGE

As a reminder, the Km is the concentration of substrate that gives half-maximal velocity. `CN(C)c1ccc2c(C(F)(F)F)cc(=O)oc2c1` [C152, 7-Dimethylamino-4-trifluromethylcoumarin]: the Specific rate is 9.5 min⁻¹ (at 30 μM C152, calculated from fit parameters) and 15.3 min⁻¹ (at saturation (Vmax in Supersomes)). Moreover, where the note is “SS(3A5), mol C152 per mol P450 per min”, the “Vmax (C152 metabolism, fluorimetric assay)” value was 15 ± 4 min⁻¹. Also, for the setting “read-out: KM or S50 (C152 metabolism, fluorimetric assay), SS(3A5), Michaelis-Menten fit, 30 °C, pH 7.4”, the Km came out at 19 ± 9 µM.

(Values after paper PMC7740640 (Xenobiotica; the fate of foreign compounds in biological …, 2020).)
